The source of these data is paper PMC8511081 (European journal of medicinal chemistry, 2021).

Structures are written as SMILES. Entries after “also recorded” stand apart in the source; their conditions may differ.

Assay [1] concerns the target T1, human sGC with ferric heme (Fe3+-sGC) (Homo sapiens, UniProt Q02153).
T1 sequence (Q02153 1-619): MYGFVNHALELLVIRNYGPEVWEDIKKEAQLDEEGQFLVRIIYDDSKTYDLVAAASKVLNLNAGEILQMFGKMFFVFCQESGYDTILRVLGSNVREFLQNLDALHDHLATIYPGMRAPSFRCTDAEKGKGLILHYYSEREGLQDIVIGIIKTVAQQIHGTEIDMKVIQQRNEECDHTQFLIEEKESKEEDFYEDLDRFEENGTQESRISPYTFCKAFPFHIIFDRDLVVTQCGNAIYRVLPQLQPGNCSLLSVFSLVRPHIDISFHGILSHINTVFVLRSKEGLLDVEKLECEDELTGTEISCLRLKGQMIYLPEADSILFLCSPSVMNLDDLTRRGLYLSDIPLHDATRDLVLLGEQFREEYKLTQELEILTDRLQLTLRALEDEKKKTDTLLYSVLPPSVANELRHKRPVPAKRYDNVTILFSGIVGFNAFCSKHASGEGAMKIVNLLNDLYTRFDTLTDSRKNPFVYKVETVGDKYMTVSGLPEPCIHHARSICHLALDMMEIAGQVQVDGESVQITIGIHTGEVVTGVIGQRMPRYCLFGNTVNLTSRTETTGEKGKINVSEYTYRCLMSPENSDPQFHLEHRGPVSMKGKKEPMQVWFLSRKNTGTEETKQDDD
T1 sequence (Q02108 1-690 partner): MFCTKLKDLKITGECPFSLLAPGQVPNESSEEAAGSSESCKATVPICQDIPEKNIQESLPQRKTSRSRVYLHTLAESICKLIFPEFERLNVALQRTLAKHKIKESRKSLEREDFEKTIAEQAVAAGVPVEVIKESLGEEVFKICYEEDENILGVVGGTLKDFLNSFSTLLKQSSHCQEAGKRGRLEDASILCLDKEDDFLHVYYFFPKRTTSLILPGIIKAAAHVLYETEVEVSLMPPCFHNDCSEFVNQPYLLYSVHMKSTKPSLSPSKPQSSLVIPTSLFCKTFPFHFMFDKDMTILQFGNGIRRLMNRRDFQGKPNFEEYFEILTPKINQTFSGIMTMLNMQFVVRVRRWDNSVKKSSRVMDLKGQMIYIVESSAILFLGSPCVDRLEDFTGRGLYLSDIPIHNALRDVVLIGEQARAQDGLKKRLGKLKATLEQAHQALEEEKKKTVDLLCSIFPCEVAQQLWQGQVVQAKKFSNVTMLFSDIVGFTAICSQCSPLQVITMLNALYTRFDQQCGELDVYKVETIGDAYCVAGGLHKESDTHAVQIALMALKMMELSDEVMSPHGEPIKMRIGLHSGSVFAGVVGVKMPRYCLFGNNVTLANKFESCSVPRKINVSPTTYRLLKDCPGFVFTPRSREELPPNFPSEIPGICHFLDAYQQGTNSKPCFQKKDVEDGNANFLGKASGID
The experiment in a line: cGMP-forming activity of purified sGC with ferric heme. The format is biochemical. As to conditions: for activation of Fe3+-sGC: 100 μM, Fig. 2B; for shape of the activation curve: dose-dependent activation of sGC with ferric heme, Fig. 3.

Assay [2] has as its target T2, human sGC with ferrous heme (Fe2+-sGC) (Homo sapiens, UniProt Q02153).
T2 sequence (Q02153 1-619): T1 sequence (Q02153 1-619)
T2 sequence (Q02108 1-690 partner): T1 sequence (Q02108 1-690 partner)
Nature of the assay: cGMP-forming activity of purified sGC with ferrous heme. It counts as biochemical. The note with it: 100 μM, Fig. 2A. An outline of the steps: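 Ferrous-heme human α1/β1 sGC, expressed in Sf9 cells and purified through DEAE, Ni-agarose and Superdex 200. Reaction started at 37 °C with 1 mM GTP/[α-32P]GTP (~100000 cpm) for 15 min. Stopped by zinc carbonate precipitation; [32P]cGMP formed.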

The target in assay [3] is T3, sGC (Homo sapiens, UniProt Q02153).
T3 sequence (Q02153 1-619): T1 sequence (Q02153 1-619)
T3 sequence (Q02108 1-690 partner): T1 sequence (Q02108 1-690 partner)
The format is biochemical. As to conditions: 100 μM screening on Fe2+-sGC and Fe3+-sGC (Fig. 2). An outline of the steps: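 Human α1/β1 sGC from Sf9 cells was purified on DEAE, Ni-agarose and gel filtration. The ferric form was made by adding 10 μM ODQ at pre-incubation. Then 15 min at 37 °C with 1 mM GTP/[α-32P]GTP; zinc carbonate stop; [32P]cGMP measured.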

In assay [4] the test system is sGC. The note with it: cited from earlier work.

With `Cc1ccc(C)c(OCCCCCC(=O)O)c1` [Compound 4d, 6-(2,5-dimethylphenoxy)hexanoic acid], in assay [1], the “activation of Fe3+-sGC” value is on record as “diminished” and the “shape of the activation curve” value is recorded as “typical S-shaped pattern”. The “activation of Fe2+-sGC” value in assay [2] is “tolerated”. Further, the “sGC activation” value in assay [3] is “activated both Fe^2+-sGC and Fe^3+-sGC”.

For `Cc1ccc(C)c(NCCCC(C)(C)C(=O)O)c1` [Compound 7a, 5-((2,5-dimethylphenyl)amino)-2,2-dimethylpentanoic acid], the “shape of the activation curve” value in assay [1] is reported as “typical S-shaped pattern”. Besides, in assay [3], the “sGC activation” value was “activated both Fe^2+-sGC and Fe^3+-sGC”.

On to `Cc1ccc(C(C)C)c(OCCCC(C)(C)C(=O)O)c1` [Compound 7c, 5-(2-isopropyl-5-methylphenoxy)-2,2-dimethylpentanoic acid], for which the “shape of the activation curve” value in assay [1] is on record as “bell-shaped curve”. In assay [3], the “sGC activation” value was “activated both Fe^2+-sGC and Fe^3+-sGC; also recorded: well tolerated”.

Consider `Cc1ccc(C)c(OCC(=O)O)c1` [Compound 4a, 2-(2,5-dimethylphenoxy)acetic acid], for which the “sGC activation” value in assay [3] is given as “not conducive to sGC activation”.

`CCC(CCCOc1cc(C)ccc1C)C(=O)O` (centres unmarked) [Compound 15a, 5-(2,5-dimethylphenoxy)-2-ethylpentanoic acid]: the “activation of Fe3+-sGC” value in assay [1] is given as “significantly hampered the activation”. For the same molecule, the “activation of Fe2+-sGC” value in assay [2] was “blocked the activation”.

`Cc1ccc(C)c(N(CCCC(C)(C)C(=O)O)C(=O)CCCCC(=O)N(CCCC(C)(C)C(=O)O)c2cc(C)ccc2C)c1` [Compound 11, 5,5’-(adipoylbis((2,5-dimethylphenyl)azanediyl))bis(2,2-dimethyl-pentanoic acid)]: the “shape of the activation curve” value in assay [1] is given as “typical S-shaped pattern”. In addition, the “sGC activation” value in assay [3] is “activated both Fe^2+-sGC and Fe^3+-sGC; also recorded: exhibited sGC activation”.

On to `O=C(O)CCCCN(CCc1ccccc1OCc1ccc(CCc2ccccc2)cc1)Cc1ccc(C(=O)O)cc1` [cinaciguat], for which the “estimated EC50” value in assay [4] was “low nanomolar range”.

Take `Cc1ccc(C)c(N(CCCC(C)(C)C(=O)O)C(=O)CCCCC(=O)O)c1` [Compound 10f, 6-((4-carboxy-4-methylpentyl)(2,5-dimethylphenyl)amino)-6-oxohexanoic acid]: in assay [1], the “activation of Fe3+-sGC” value is listed as “weak, yet statistically significant activation”.

In the case of `Cc1ccc(C)c(OCCCCC(=O)O)c1` [Compound 4c, 5-(2,5-dimethylphenoxy)pentanoic acid], the “shape of the activation curve” value in assay [1] is given as “typical S-shaped pattern”. In assay [3], the “sGC activation” value was “activated both Fe^2+-sGC and Fe^3+-sGC”.

As for `CCCCCCC(CCCOc1cc(C)ccc1C)C(=O)O` (centres unmarked) [Compound 15b, 2-(3-(2,5-dimethylphenoxy)propyl)octanoic acid], the “shape of the activation curve” value in assay [1] was “bell-shaped curve”. Also, the “sGC activation” value in assay [3] is “activated both Fe^2+-sGC and Fe^3+-sGC”.

As to `O=C(O)CCCCCOc1ccccc1` [Compound 8b, 6-phenoxyhexanoic acid], in assay [3], the “sGC activation” value is “does not activate sGC”.

`Cc1ccc(C)c(N(CCCC(C)(C)C(=O)O)C(=O)CCC(=O)O)c1` [Compound 10d, 5-(3-carboxy-N-(2,5-dimethylphenyl)propanamido)-2,2-dimethylpentanoic acid]: the “activation of Fe3+-sGC” value in assay [1] was “weak, yet statistically significant activation”.

In the case of `Cc1ccc(C)c(N(CCCC(C)(C)C(=O)O)C(=O)CCCC(=O)O)c1` [Compound 10e, 5-(4-carboxy-N-(2,5-dimethylphenyl)butanamido)-2,2-dimethylpentanoic acid], the “activation of Fe3+-sGC” value in assay [1] is “weak, yet statistically significant activation”.

As for `Cc1ccc(C)c(OCCCC(=O)O)c1` [Compound 4b, 4-(2,5-dimethylphenoxy)butanoic acid], the “sGC activation” value in assay [3] is “not conducive to sGC activation”.
